From PubChem BioAssay
RAM network inh – yeast RAM network inhibition. S. cerevisiae dse1pr::URA3 reporter, 5-FOA growth OD615, 2 d; analog-sensitive cbk1-as2 kinase mutant strain. inhibition, % at 50 µM. hit rate 1.8% among 190,000;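 active = inhibition above a set limit, 3 SD over mean compound inhibition, cut at about 8.4% in these data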;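 note: 0% = DMSO-only wells with no growth and 100% = 10 µM 1-NA-PP1 full growth; inhibition rescues growth on 5-FOA so higher OD means more RAM inhibition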
NPY-Y1 PAM-ag – human NPY-Y1 potentiation or agonism, primary screen; P25929; NPY-Y1 expressing cells, potentiator/agonist activation; activation, % at 3.6 µM; hit rate 0.37% among 220,000; AID 1304; in the data active = activation above about 33%, passing the limit was not always enough;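 note: cells stimulated with NPY at EC10 then isoproterenol at EC100; 0% = low agonist plus stimulus and 100% = saturating agonist plus stimulus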
Target sequence (P25929 whole entry, looked up): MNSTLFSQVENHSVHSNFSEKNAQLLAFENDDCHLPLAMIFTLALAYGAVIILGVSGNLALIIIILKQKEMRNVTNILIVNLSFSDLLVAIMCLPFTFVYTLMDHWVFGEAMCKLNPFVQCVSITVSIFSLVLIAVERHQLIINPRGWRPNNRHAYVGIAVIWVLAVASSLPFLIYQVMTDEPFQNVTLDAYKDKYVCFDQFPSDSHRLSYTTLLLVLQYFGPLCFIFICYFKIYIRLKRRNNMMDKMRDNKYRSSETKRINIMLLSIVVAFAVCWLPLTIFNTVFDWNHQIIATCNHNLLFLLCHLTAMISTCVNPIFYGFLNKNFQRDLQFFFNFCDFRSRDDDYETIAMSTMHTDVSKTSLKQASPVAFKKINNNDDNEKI
INS promoter inh – TRM-6 insulin promoter activity inhibition; TRM-6 cells, insulin promoter-eGFP reporter, imaging; reporter expression induced with tamoxifen; inhibition, % at 2 µM; hit rate 0.9% among 130,000;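 active = inhibition above the mean plus 3 SD, with well images judged a real hit on visual review, cut at about 60% in these data, passing the limit was not always enough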
NPY-Y1 antag – antagonists of human neuropeptide Y receptor Y1; HEK293-CNG Y1 cells, membrane potential fluorescence; NPY at EC95, then isoproterenol; hit rate 1% among 200,000; AID 1040; inhibition, % at 3.6 µM; P25929;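 active = inhibition above the campaign mean inhibition of all tested compounds plus 3 SD, cut at about 20% in these data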;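 note: 0% = DMSO wells given NPY plus isoproterenol and 100% = isoproterenol alone without NPY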
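System: HEK293 cells with Y1 receptor plus CNG channel / Probe or stimulus: NPY 25 nM then isoproterenol 1 µM plus Ro 20-1724 25 µM / Compound: one concentration, 3.6 µM, in 0.4% DMSO / Schedule: compound incubation 1 h at room temperature, readout 45 min post-stimulation / Measured by: membrane potential fluorescence / Read-out: % inhibition of NPY effect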
NPY-Y2 antag – blocks the human neuropeptide Y Y2 receptor | NPY-Y2 expressing cells, antagonist mode | inhibition, % at 2.7 µM | hit rate 0.99% among 140,000; in the data active = inhibition above about 17%;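 note: 0% = vehicle with agonist challenge and 100% = reference antagonist with challenge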
NPY2 pot ag – potentiates or activates human NPY-Y2 receptor | P49146 | cells expressing NPY-Y2, potentiator/agonist read-out | activation, % at 3.6 µM | hit rate 0.45% among 220,000 | AID 1359; in the data active = activation above about 27%;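 note: cells stimulated with NPY near EC25 plus isoproterenol at EC100; 0% = vehicle plus submaximal agonist and 100% = vehicle plus saturating agonist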
RAM efflux-def – RAM network inhibition, efflux-deficient strain. shares compounds with RAM network inh. S. cerevisiae efflux-deficient reporter strain, 5-FOA growth OD615, 2 days. max inhibition, %. 1,200 tested, under 10 active; call rule not given here;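 note: plate controls were vehicle for no effect and reference inhibitor for full effect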
* hit, by the source's call; ? = inconclusive; . = no result given. Most compounds without a hit are left out; they make up all but 3.8% or so of the library.

SMILES | RAM network inh | NPY-Y1 PAM-ag | INS promoter inh | NPY-Y1 antag | NPY-Y2 antag | NPY2 pot ag | RAM efflux-def
Cc1ccc(C)c(N2CCN(C(=O)c3ccc(Cn4c(=S)[nH]c5ccc(N6CCOCC6)cc5c4=O)cc3)CC2)c1 | 13* | 12 | -55 | -1 | . | 14 | 3
CCCCOc1cccc(C(=O)NC(=S)Nc2cccc(C(F)(F)F)c2)c1 | 13* | -14 | 0 | 0 | 6 | -6 | 3
Cc1ccc(CNC(=O)CCC(=O)c2cccs2)cc1 | 0 | 13 | . | 3 | 4 | -1 | .
COc1ccc(OC)c(/C=C/C(=O)OCC(=O)Nc2cccc(Oc3ccccc3)c2)c1 | 13* | -37 | 42 | 6 | 6 | -15 | 3
CCOc1ccc(N2C(=O)CN(CC(=O)OC)C2=S)cc1 | -1 | 5 | 29 | 3 | . | 2 | .
CC(=O)N(NC(N)=O)C(C)CC(=O)C1C(C)C=CCC1(C)C (stereo not given) | . | 9 | . | . | . | 4 | .
O=C(COC(=O)c1ccc2c(=O)n3c(nc2c1)CCC3)Nc1ccc(OC(F)F)cc1 | 13* | -2 | . | 6 | . | -10 | 2
CC1CCc2nc(NC(=O)Nc3ccc4c(c3)OCO4)sc2C1 (stereo not given) | 23* | 13 | . | -6 | 3 | -7 | 2
Cc1ccc(O)c(-c2cc(C(=O)Nc3ccc(S(=O)(=O)Nc4nc(C)cc(C)n4)cc3)[nH]n2)c1 | 7 | 12 | 17 | -5 | 0 | -1 | .
Cc1cc(C)c(S(=O)(=O)Nn2cnnc2)c(C)c1 | 1 | 14 | 57 | 7 | . | -2 | .
COc1ccccc1OCC(=O)N(Cc1nc(-c2ccc(Cl)cc2)no1)C(C)C | 2 | -23 | . | 4 | 6 | 2 | .
COc1ccc(CC(=O)NC(=S)Nc2ccc(S(N)(=O)=O)cc2)cc1 | 1 | -19 | 50 | 8 | 4 | -11 | .
Cc1ccc(-c2nc(=S)c3c(n2CC2CCCO2)CC(C)(C)OC3)cc1 (stereo not given) | 2 | 8 | -7 | 3 | 5 | -1 | .
O=C(/C=C/c1cccc([N+](=O)[O-])c1)NCCSCc1cccc(Cl)c1 | 12* | -11 | 22 | 4 | 9 | -18 | 2
Cc1ccc(NC(=O)/C(C#N)=C(\N)C(Cl)(Cl)Cl)nc1 | 1 | 7 | -50 | 7 | . | 0 | .
CCC(C)N1C(=O)/C(=C/c2c(NCCCOC(C)C)nc3c(C)cccn3c2=O)SC1=S (stereo not given) | 18* | -17 | -164 | 5 | 1 | -10 | 3
CCN(CC(O)CON=C1c2ccccc2-c2ccccc21)S(=O)(=O)c1ccc(C)cc1 (stereo not given) | 15* | -10 | . | 5 | 5 | -10 | 8
NC(=O)CC[C@H](NC(=O)OCc1ccccc1)C(=O)OCc1ccc(Cl)cc1 | 3 | 11 | -22 | 1 | 0 | -4 | .
CCOc1ccccc1NC(=O)c1ccccc1-c1nc(-c2ccccc2)no1 | 12* | -80 | -38 | 25* | 18* | -40 | 6
Cc1ccc(OCC(=O)N2N=C(C(F)(F)F)CC2(O)C(C)(C)C)cc1C (stereo not given) | 0 | 6 | 3 | -2 | -1 | 16 | .
O=C(CN(Cc1cccs1)C(=O)CSc1nnc(COc2ccccc2)o1)NC1CCCC1 | 17* | 0 | 19 | 6 | 0 | -13 | 1
Cc1ccc(C(=O)Nc2ccc(N3CCN(C)CC3)nc2)cc1 | 0 | 16 | 36 | 5 | . | -5 | .
N#Cc1nc(-c2ccc(OCc3ccccc3)cc2)oc1NCc1ccco1 | 16* | -9 | 50 | 2 | 1 | -2 | 4
O=C(C1CC1)N1CCc2cc(S(=O)(=O)NCCC3=CCCCC3)ccc21 | 11* | -52 | -38 | 14 | 14 | -32 | 2
CC(O)c1nc2ccccc2n1CCCCOc1ccccc1 (stereo not given) | 0 | 16 | . | -6 | . | 2 | .
SMILES | RAM network inh | NPY-Y1 PAM-ag | INS promoter inh | NPY-Y1 antag | NPY-Y2 antag | NPY2 pot ag | RAM efflux-def
CCOc1ccc2nc(SCC(=O)N3c4ccccc4Sc4ccccc43)c(C#N)cc2c1 | 5 | 4 | -163 | 3 | 4 | 1 | .
Cc1nc(N2CCCCC2)nc(N2CCCCC2)c1C=O | 4 | 19 | . | 5 | . | -10 | .
COC(=O)C(Sc1nc(C)cc(C)c1C#N)c1ccccc1 (stereo not given) | 12* | -16 | -14 | 7 | 1 | -11 | 1
Cc1ccc(-c2noc(CSc3nnc(CCc4ccccc4)n3-c3ccccc3)n2)cc1 | 14* | -38 | -11 | 10 | 15 | -15 | 2
CC1CCN(c2nc(-c3ccccc3)cc(C(F)(F)F)n2)CC1 | 7 | 5 | 33 | -2 | 2 | -2 | .
COc1ccc(CCNC(=O)c2ccc(-c3ccc([N+](=O)[O-])cc3Cl)o2)cc1 | 13* | -25 | ? | 14 | 14 | -18 | 3
O=C(NC(N1CCCC1)C(Cl)(Cl)Cl)c1ccccc1 (stereo not given) | 1 | -1 | . | 0 | 4 | -4 | .
COc1ccccc1-c1noc(CCC(=O)Nc2cccc(C(F)(F)F)c2)n1 | 23* | 1 | 37 | -2 | -2 | 3 | 1
O=C(COC(=O)c1cccc(S(=O)(=O)N2CCc3ccccc32)c1)Nc1ncc(Cl)cc1Cl | 3 | -2 | 7 | 2 | 5 | 4 | .
O=C(COC(=O)c1ccc(S(=O)(=O)Nc2ccccc2)cc1)NCCN1C(=O)CSC1=O | 3 | 2 | 36 | 2 | 0 | 3 | .
CN(C)c1ccc(/C=N/NC(=O)c2ccccc2)cc1 | 1 | 2 | -10 | 0 | . | 4 | .
Cc1ccc(NS(=O)(=O)c2ccc(C3CCCCC3)cc2)cc1 | 14* | -14 | -32 | 7 | 3 | -1 | 5
COc1ccccc1-n1cnc2c(c1=O)c1nc3ccccc3nc1n2-c1ccc(C)cc1 | 11* | 12 | -13 | 5 | 4 | 1 | 3
COc1cccc(CSc2nc3cc4c(cc3cc2C)OCCO4)c1 | 18* | -11 | -3 | 9 | 2 | -1 | 3
COc1ccccc1/C=C(/C(=O)OCC(=O)Nc1ccccc1C(C)C)c1ccccc1 | 12* | 2 | 57 | 3 | 10 | -6 | 3
CCOC(=O)/C(=C/c1ccc(N2CCC(c3ccccc3)=N2)cc1)C(C)=O | 20* | -7 | ? | -4 | 2 | -17 | 2
COC(=O)c1cc(NC(=O)c2ccc(OC)cc2)c(=O)oc1C | 1 | -7 | . | -1 | . | 9 | .
CCc1ccccc1NC(=O)/C(C#N)=C/c1ccc(Sc2ccccc2)o1 | 16* | -25 | -15 | 12 | 10 | -17 | 2
